Source: ChEMBL document CHEMBL4814076, “Discovery of a Potent and Selective Covalent Inhibitor of Bruton's Tyrosine Kinase with Oral Anti-Inflammatory Activity” (ACS Med Chem Lett, 2021)
pIC50, pKi: −log10 of the molar value. Activity calls are given as the source filed them. The calls are words filed in the database; no cut-off is given here.

Assays:
[1] = molecular target: T1, Tyrosine-protein kinase BTK (Homo sapiens, UniProt Q06187); assay: Covalent inhibition of recombinant human GST-tagged BTK (2 to 659 end residues) expressed in baculovirus expression system assessed as inhibition constant using NH2-KKKAPFSWYLPEEG as substrate measured every 2 mins for 2 hrs in presence of ATP by microplate reader assay
T1 sequence (Q06187 whole entry): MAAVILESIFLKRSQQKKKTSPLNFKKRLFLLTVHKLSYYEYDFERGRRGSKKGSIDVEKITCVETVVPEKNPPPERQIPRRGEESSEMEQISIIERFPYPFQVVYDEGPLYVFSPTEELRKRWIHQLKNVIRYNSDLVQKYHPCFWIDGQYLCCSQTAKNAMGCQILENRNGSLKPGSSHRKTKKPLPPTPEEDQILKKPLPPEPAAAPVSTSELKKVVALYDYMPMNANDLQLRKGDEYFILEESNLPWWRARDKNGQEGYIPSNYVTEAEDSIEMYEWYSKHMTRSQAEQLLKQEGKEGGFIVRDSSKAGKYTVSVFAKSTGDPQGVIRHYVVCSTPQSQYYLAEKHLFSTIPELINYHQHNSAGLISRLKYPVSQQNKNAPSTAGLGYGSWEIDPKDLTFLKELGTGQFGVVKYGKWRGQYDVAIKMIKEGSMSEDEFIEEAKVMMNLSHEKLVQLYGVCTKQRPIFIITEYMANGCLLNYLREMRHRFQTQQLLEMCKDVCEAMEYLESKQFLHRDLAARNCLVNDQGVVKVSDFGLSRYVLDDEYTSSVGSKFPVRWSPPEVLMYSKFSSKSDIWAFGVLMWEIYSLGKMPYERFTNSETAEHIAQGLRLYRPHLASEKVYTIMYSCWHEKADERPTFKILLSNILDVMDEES

[2] = molecular target: T1, Tyrosine-protein kinase BTK; assay: Covalent inhibition of recombinant human GST-tagged BTK (2 to 659 end residues) expressed in baculovirus expression system assessed as inactivation constant using NH2-KKKAPFSWYLPEEG as substrate measured every 2 mins for 2 hrs in presence of ATP by microplate reader assay
[3] = molecular target: T1, Tyrosine-protein kinase BTK; assay: Covalent inhibition of recombinant human GST-tagged BTK (2 to 659 end residues) expressed in baculovirus expression system assessed as Kinact/Ki ratio using NH2-KKKAPFSWYLPEEG as substrate measured every 2 mins for 2 hrs in presence of ATP by microplate reader assay
[4] = molecular target: Tyrosine-protein kinase BTK (Mus musculus, UniProt P35991); assay: Inhibition of BTK in C57Bl/6 mouse splenocyte assessed as reduction in anti-IgM-induced CD69 expression incubated for 1 hr followed anti-IgM stimulation and measured after overnight by flow cytometry analysis; type: tissue-based
Sequence of Tyrosine-protein kinase BTK (Mus musculus, UniProt P35991) (P35991 whole entry): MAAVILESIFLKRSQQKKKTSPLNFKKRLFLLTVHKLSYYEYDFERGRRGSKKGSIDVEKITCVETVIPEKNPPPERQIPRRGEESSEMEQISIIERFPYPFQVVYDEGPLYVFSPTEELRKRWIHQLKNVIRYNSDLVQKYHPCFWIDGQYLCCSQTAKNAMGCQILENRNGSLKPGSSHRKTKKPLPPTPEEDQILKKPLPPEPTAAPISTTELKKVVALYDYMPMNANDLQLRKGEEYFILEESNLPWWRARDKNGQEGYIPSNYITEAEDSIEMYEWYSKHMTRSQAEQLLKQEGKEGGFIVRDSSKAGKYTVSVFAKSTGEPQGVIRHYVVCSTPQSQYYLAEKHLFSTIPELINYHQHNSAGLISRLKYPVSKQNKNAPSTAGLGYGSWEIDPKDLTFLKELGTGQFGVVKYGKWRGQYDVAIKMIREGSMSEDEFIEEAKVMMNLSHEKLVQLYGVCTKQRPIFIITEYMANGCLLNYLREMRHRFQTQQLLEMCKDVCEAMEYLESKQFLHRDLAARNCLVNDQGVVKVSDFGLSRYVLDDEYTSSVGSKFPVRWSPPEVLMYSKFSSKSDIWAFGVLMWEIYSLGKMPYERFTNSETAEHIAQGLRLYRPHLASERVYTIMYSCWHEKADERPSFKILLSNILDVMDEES
Outline: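 Mouse splenocytes stimulated with anti-IgM. CD69 expression measured as the read-out.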

[5] = Inhibition of BTK in Wistar rat whole blood assessed as reduction in anti-IgD-induced B220/CD86+ expression incubated for 1 hr followed anti-IgD stimulation and measured after overnight by flow cytometry analysis; type: tissue-based
Outline: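 B-cell activation induced by anti-IgD in rat whole blood, read as B220+CD86+ cells.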

[6] = molecular target: T1, Tyrosine-protein kinase BTK; assay: Binding affinity to recombinant unphosphorylated human GST-tagged BTK kinase domain (389 to 659 residues) expressed in insect cells incubated for 1 hr by Lanthascreen assay
[7] = Half life in human pooled liver microsomes at 1 uM measured up to 60 mins in presence of NADPH by LC-MS/MS analysis; type: ADME, Microsome
[8] = molecular target: T1, Tyrosine-protein kinase BTK; assay: Time dependent inhibition of recombinant human GST-tagged BTK (2 to 659 end residues) expressed in baculovirus expression system using NH2-KKKAPFSWYLPEEG as substrate measured every 2 mins for 2 hrs in presence of ATP by microplate reader assay
[9] = Half life of the compound at 25 degreeC; type: physicochemical

Structure (SMILES)	pKi [1]	Kinact [2] [s⁻¹]	Ratio [3] [M⁻¹ s⁻¹]	pIC50 [4]	pIC50 ([5]; Rattus norvegicus, Blood, 1 h)	other results
C=CC(=O)N1CCC[C@@H](NC(=O)c2sc3nccc4c3c2NC(=O)N4c2ccccc2C)C1	5.80	0.000573	363	–	–	–
C=CC(=O)N[C@H]1CCC[C@H]1NC(=O)c1sc2nccc3c2c1NC(=O)N3c1ccc(Oc2ccccc2)cc1C	7.83	0.000257	17400	7.10	7.00	–
C=CC(=O)N1CC[C@H](NC(=O)c2sc3nccc4c3c2NC(=O)N4c2ccc(Oc3ccccc3)cc2C)C1	6.66	–	–	7.52	6.19	–
C=CC(=O)N1CCC[C@@H](NC(=O)c2sc3nccc4c3c2NC(=O)N4c2ccc(Oc3ccccc3)cc2C(F)(F)F)C1	5.73	0.000177	95.7	–	–	–
CCC(=O)N1CCC[C@@H](NC(=O)c2sc3nccc4c3c2NC(=O)N4c2ccc(OC(C)C)cc2)C1	–	–	–	–	–	pIC50 [6]: 5.18
C=CC(=O)N1CCC[C@@H](NC(=O)c2sc3nccc4c3c2NC(=O)N4c2ccc(Oc3ccccc3)cc2C)C1 (stereo in doubt; 16)	6.82	–	–	6.40	–	pIC50 [5]: 5.61
CC(C)Oc1ccc(N2C(=O)Nc3c(C(=O)N[C@@H]4CCCNC4)sc4nccc2c34)cc1	–	–	–	–	–	pIC50 [6]: 5.46
C=CC(=O)N1CCC[C@@H](NC(=O)c2sc3nccc4c3c2NC(=O)N4c2ccc(Oc3ccccc3)cc2C)C1 (stereo in doubt; 17)	8.32	–	–	7.72	–	half-life at 1 µM [7]: < 4 min; pIC50 [5]: 6.85
C=CC(=O)NCCNC(=O)c1sc2nccc3c2c1NC(=O)N3c1ccc(Oc2ccccc2)cc1C	7.28	–	–	8.12	6.68	–
C=CC(=O)N1CC(NC(=O)c2sc3nccc4c3c2NC(=O)N4c2ccc(Oc3ccccc3)cc2C)C1	6.85	–	–	6.89	5.76	–
C=CC(=O)N1CCC[C@@H](NC(=O)c2sc3nccc4c3c2NC(=O)N4c2ccc(OC(C)C)cc2)C1	5.37	0.000256	60.7	–	–	inhibition [8]: Active; pIC50 [6]: 6.92
C=CC(=O)C[C@@H]1CC[C@@H](NC(=O)c2sc3nccc4c3c2NC(=O)N4c2ccc(Oc3ccccc3)cc2C)C1	7.93	–	–	8.10	6.89	–
C=CC(=O)N1CCC[C@@H](NC(=O)c2sc3nccc4c3c2NC(=O)N4c2ccc(Oc3ccccc3)cc2Cl)C1	7.91	–	–	7.89	6.66	–
O=C(N[C@@H]1CCCNC1)c1sc2nccc3c2c1NC(=O)N3c1ccc(Oc2ccccc2)cc1F	–	–	–	–	–	half-life [9]: 46 h
C=CC(=O)N1CCC[C@@H](NC(=O)c2sc3nccc4c3c2NC(=O)N4c2ccccc2)C1	5.19	0.000807	126	–	–	–
C=CC(=O)N1CCC[C@@H](NC(=O)c2sc3nccc4c3c2NC(=O)N4c2ccc(OC(C)C)cc2C)C1	6.47	–	–	7.38	6.34	–
C=CC(=O)N1CCC[C@@H](NC(=O)c2sc3nccc4c3c2NC(=O)N4c2ccc(Oc3ccccc3)cc2F)C1	8.04	–	–	7.70	6.74	–
C=CC(=O)N1CCC[C@@H](NC(=O)c2sc3nccc4c3c2NC(=O)N4c2cc(OC(C)C)ccc2C)C1	5.48	0.000222	67.5	–	–	–
